Experimental findings from ChEMBL document CHEMBL4340529, “Selective degradation of CDK6 by a palbociclib based PROTAC” (Bioorg Med Chem Lett, 2019) are described below.

Structures are written as SMILES. Active and inactive are the calls of the source. The calls are words filed in the database; no cut-off is given here. A value given as a limit tells only on which side of the number the result lay.

The target of assay [1] is T1, Protein cereblon/Cyclin-dependent kinase 6 (Homo sapiens) (UniProt Q00534+Q96SW2). Description: Induction of CRBN-mediated CDK6 degradation in human MIAPaCa2 cells at 0.5 uM measured after 4 hrs by western blot analysis. The format is cell-based. The procedure, abridged: (§1)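 MiaPaCa2 cells treated with degrader analogs at 0.5 μM for 4 h; lysates analysed by Western blot for CDK4, CDK6 and RB.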
T1 sequence (Q00534 whole entry, looked up): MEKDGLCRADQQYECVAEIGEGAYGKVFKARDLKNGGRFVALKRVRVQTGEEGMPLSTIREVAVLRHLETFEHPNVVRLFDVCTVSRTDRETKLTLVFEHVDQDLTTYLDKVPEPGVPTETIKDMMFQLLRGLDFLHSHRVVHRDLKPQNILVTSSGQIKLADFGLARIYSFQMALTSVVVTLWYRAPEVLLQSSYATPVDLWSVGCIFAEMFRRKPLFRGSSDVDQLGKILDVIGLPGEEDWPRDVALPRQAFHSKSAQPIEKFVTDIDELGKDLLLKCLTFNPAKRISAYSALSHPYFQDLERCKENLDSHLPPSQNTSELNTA
T1 sequence (Q96SW2 whole entry, looked up): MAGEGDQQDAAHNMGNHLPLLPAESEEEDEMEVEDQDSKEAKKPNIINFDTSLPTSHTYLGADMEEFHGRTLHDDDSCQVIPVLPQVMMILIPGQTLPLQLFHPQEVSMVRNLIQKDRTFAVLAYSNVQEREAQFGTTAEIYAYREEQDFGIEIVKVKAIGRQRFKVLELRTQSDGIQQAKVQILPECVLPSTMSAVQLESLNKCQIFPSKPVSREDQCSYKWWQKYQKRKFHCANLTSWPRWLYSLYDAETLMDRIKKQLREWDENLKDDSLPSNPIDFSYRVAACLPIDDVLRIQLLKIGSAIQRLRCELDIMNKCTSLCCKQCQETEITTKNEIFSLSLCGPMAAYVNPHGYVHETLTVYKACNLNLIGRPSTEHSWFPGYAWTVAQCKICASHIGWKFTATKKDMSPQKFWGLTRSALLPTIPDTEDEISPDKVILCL
In general terms: In western blotting, separated proteins are transferred to a membrane and probed.

For assay [2], the target named is T2, Protein cereblon/Cyclin-dependent kinase 4 (Homo sapiens) (UniProt P11802+Q96SW2). Description: Induction of CRBN-mediated CDK4 degradation in human MIAPaCa2 cells at 0.5 uM measured after 4 hrs by western blot analysis. The format is cell-based. The procedure, abridged:
as §1

The target in assay [3] is T1, Protein cereblon/Cyclin-dependent kinase 6 (Homo sapiens). Description: Induction of CRBN-mediated CDK6 degradation in human MIAPaCa2 cells at 5 to 10 uM measured after 4 hrs by western blot analysis. It counts as cell-based.
Assay [4] has the same target. Nature of the assay: Induction of CRBN-mediated CDK6 degradation in human MIAPaCa2 cells at 0.1 uM measured after 24 hrs by western blot analysis. The format is cell-based. A digest of the protocol:
(§2)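 Dose-response in MiaPaCa2 cells: graded degrader concentrations for 4 h and for 24 h; CDK4 and CDK6 read by immunoblot.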

The target in assay [5] is Protein cereblon/Cyclin-dependent kinase 7 (Homo sapiens) (UniProt P50613+Q96SW2). Description: Induction of CRBN-mediated CDK7 degradation in human MIAPaCa2 cells at 0.5 uM measured after 24 hrs by western blot analysis. The format is cell-based. A digest of the protocol: (§3)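 MiaPaCa2 cells exposed to 0.5 μM of each degrader analog for 24 h; lysates immunoblotted for CDK2, CDK5, CDK7 and CDK9 within a kinase panel.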
Chain of Protein cereblon/Cyclin-dependent kinase 7 (Homo sapiens) (P50613 whole entry, looked up): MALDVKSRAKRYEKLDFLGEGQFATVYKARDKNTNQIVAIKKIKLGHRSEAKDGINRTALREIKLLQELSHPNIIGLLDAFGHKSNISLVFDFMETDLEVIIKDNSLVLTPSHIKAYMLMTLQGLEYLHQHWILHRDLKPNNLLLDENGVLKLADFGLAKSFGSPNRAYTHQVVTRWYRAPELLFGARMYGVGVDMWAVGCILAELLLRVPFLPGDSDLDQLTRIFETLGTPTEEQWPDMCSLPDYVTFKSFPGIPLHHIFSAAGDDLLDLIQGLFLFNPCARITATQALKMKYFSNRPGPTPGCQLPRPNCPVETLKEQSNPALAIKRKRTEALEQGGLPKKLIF
Chain of Protein cereblon/Cyclin-dependent kinase 7 (Homo sapiens) (Q96SW2 whole entry, looked up): as the sequence (Q96SW2 whole entry, looked up) above

Assay [6] has as its target Protein cereblon/Cyclin-dependent kinase 2 (Homo sapiens) (UniProt P24941+Q96SW2). Nature of the assay: Induction of CRBN-mediated CDK2 degradation in human MIAPaCa2 cells at 0.5 uM measured after 24 hrs by western blot analysis. It counts as cell-based. A digest of the protocol:
as §3

Assay [7] is described as follows: Induction of CRBN-mediated CDK4/cyclin D1 (unknown origin) degradation. As to conditions: Homo sapiens.
For assay [8], the target named is T1, Protein cereblon/Cyclin-dependent kinase 6 (Homo sapiens). Description: Induction of CRBN-mediated CDK6 degradation in human MIAPaCa2 cells at 1 uM measured after 24 hrs in presence of pomalidomide by Western blot analysis. It counts as cell-based. A digest of the protocol: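 CRBN-ligand competition in MiaPaCa2 cells: pomalidomide 0.1–10 µM given alone or with degrader 1 µM for 24 h; lysates immunoblotted for CDK6.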

Assay [9] addresses Protein cereblon/Cyclin-dependent kinase 9 (Homo sapiens) (UniProt P50750+Q96SW2). Description: Induction of CRBN-mediated CDK9 degradation in human MIAPaCa2 cells at 0.5 uM measured after 24 hrs by western blot analysis. The format is cell-based. A digest of the protocol:
as §3

Assay [10] deals with T2, Protein cereblon/Cyclin-dependent kinase 4 (Homo sapiens). Nature of the assay: Induction of CRBN-mediated CDK4 degradation in human MIAPaCa2 cells at 0.1 uM measured after 24 hrs by western blot analysis. The format is cell-based. A digest of the protocol: as §2
Assay [11] shares this target. Nature of the assay: Induction of CRBN-mediated CDK4 degradation in human HPNE cells at 0.1 uM measured after 4 hrs by western blot analysis. The format is cell-based. A digest of the protocol:
(§4)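 HPNE cells given a range of degrader concentrations and harvested at 4 h and at 24 h; CDK4 and CDK6 levels read by Western blot.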

The target of assay [12] is T1, Protein cereblon/Cyclin-dependent kinase 6 (Homo sapiens). Description: Induction of CRBN-mediated CDK6 degradation in human MIAPaCa2 cells at 1 uM measured after 24 hrs in presence of palbociclib by western blot analysis. The format is cell-based. The procedure, abridged:
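Competition test: MiaPaCa2 cells incubated 24 h with palbociclib 10 µM, degrader 1 µM, or both together; lysates probed for CDK4 and CDK6 by Western blot.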

The target in assay [13] is Protein cereblon/Cyclin-dependent kinase 6/G1/S-specific cyclin-D3 (Homo sapiens) (UniProt P30281+Q00534+Q96SW2). Description: Induction of CRBN-mediated CDK6/cyclin D3 (unknown origin) degradation. It counts as protein assay.
Chain of Protein cereblon/Cyclin-dependent kinase 6/G1/S-specific cyclin-D3 (Homo sapiens) (P30281 whole entry, looked up): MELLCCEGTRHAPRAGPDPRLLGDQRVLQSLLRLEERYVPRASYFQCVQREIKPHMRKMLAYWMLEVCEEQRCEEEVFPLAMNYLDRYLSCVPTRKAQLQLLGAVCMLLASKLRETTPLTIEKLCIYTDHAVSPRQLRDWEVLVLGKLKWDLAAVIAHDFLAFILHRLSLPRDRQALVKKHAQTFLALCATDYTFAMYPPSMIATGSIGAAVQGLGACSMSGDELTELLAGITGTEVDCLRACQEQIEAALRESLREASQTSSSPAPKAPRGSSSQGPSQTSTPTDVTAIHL
Chain of Protein cereblon/Cyclin-dependent kinase 6/G1/S-specific cyclin-D3 (Homo sapiens) (Q00534 whole entry, looked up): as the sequence (Q00534 whole entry, looked up) above
Chain of Protein cereblon/Cyclin-dependent kinase 6/G1/S-specific cyclin-D3 (Homo sapiens) (Q96SW2 whole entry, looked up): as the sequence (Q96SW2 whole entry, looked up) above
For assay [14], the target named is Protein cereblon/Cyclin-dependent kinase 5 (Homo sapiens) (UniProt Q00535+Q96SW2). Nature of the assay: Induction of CRBN-mediated CDK5 degradation in human MIAPaCa2 cells at 0.5 uM measured after 24 hrs by western blot analysis. It counts as cell-based. The procedure, abridged: as §3
Chain of Protein cereblon/Cyclin-dependent kinase 5 (Homo sapiens) (Q00535 whole entry, looked up): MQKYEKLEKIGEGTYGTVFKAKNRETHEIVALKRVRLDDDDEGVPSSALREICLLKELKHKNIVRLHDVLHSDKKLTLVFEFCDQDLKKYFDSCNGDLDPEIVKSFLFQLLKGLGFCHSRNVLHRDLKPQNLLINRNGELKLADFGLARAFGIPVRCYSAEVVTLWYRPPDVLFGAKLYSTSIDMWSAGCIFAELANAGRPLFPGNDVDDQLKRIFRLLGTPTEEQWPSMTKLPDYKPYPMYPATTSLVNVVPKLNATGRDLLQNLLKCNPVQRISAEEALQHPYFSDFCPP
Chain of Protein cereblon/Cyclin-dependent kinase 5 (Homo sapiens) (Q96SW2 whole entry, looked up): as the sequence (Q96SW2 whole entry, looked up) above
Assay [15] addresses T1, Protein cereblon/Cyclin-dependent kinase 6 (Homo sapiens). Description: Induction of CRBN-mediated CDK6 degradation in human MIAPaCa2 cells at 500 nM by Western blot analysis. The format is cell-based. As to conditions: TDE = time-dependent effect.
For assay [16] the target is unchanged. Description: Induction of CRBN-mediated CDK6 degradation in human MIAPaCa2 cells at 1 uM measured after 24 hrs by western blot analysis. The format is cell-based.
In assay [17] the target is Protein cereblon/Retinoblastoma-associated protein (Homo sapiens) (UniProt P06400+Q96SW2). Description: Induction of CRBN-mediated RB degradation in human MIAPaCa2 cells at 0.5 uM measured after 4 hrs by western blot analysis. It counts as cell-based. The procedure, abridged:
as §1

For assay [18], the target named is T2, Protein cereblon/Cyclin-dependent kinase 4 (Homo sapiens). Nature of the assay: Induction of CRBN-mediated CDK4 degradation in human MIAPaCa2 cells at 0.1 uM measured after 4 hrs by western blot analysis. The format is cell-based. The procedure, abridged:
as §2

In assay [19] the target is T1, Protein cereblon/Cyclin-dependent kinase 6 (Homo sapiens). Description: Induction of CRBN-mediated CDK6 degradation in human HPNE cells at 5 to 10 uM measured after 4 hrs by Western blot analysis. The format is cell-based.
Assay [20] has the same target. Description: Induction of CRBN-mediated CDK6 degradation in human HPNE cells at 500 nM by Western blot analysis. It counts as cell-based. To be noted: TDE = time-dependent effect.
The target is the same in assay [21]. Nature of the assay: Induction of CRBN-mediated CDK6 degradation in human MIAPaCa2 cells at 0.15 to 5 uM measured after 4 hrs by Western blot analysis. The format is cell-based.
Assay [22] deals with T2, Protein cereblon/Cyclin-dependent kinase 4 (Homo sapiens). Description: Induction of CRBN-mediated CDK4 degradation in human HPNE cells at 0.1 uM measured after 24 hrs by western blot analysis. It counts as cell-based. A digest of the protocol: as §4
In assay [23] the target is T1, Protein cereblon/Cyclin-dependent kinase 6 (Homo sapiens). Nature of the assay: Induction of CRBN-mediated CDK6 degradation in human MIAPaCa2 cells at 0.1 uM measured after 4 hrs by Western blot analysis. It counts as cell-based. The procedure, abridged: as §2
For assay [24] the target is unchanged. Description: Induction of CRBN-mediated CDK6 degradation in human HPNE cells at 0.1 uM measured after 24 hrs by western blot analysis. The format is cell-based. A digest of the protocol: as §4
Assay [25] shares this target. Description: Induction of CRBN-mediated CDK6 degradation in human HPNE cells at 0.1 uM measured after 4 hrs by Western blot analysis. The format is cell-based. A digest of the protocol:
as §4

The target is the same in assay [26]. Description: Induction of CRBN-mediated CDK6 degradation in human MIAPaCa2 cells at 1 uM measured after 8 hrs in presence of proteasome inhibitor MG132 by Western blot analysis. The format is cell-based.

T2 sequence (P11802 2-303 limits assumed): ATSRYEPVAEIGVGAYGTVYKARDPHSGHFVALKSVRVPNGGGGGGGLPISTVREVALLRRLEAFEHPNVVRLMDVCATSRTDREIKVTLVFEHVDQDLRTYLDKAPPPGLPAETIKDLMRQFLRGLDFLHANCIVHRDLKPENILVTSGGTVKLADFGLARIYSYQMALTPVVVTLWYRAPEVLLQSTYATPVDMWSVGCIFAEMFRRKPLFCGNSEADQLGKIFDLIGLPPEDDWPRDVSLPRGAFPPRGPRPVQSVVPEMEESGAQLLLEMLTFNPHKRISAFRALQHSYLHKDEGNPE
T2 sequence (Q96SW2 whole entry partner): as the sequence (Q96SW2 whole entry, looked up) above
Chain of Protein cereblon/Cyclin-dependent kinase 9 (Homo sapiens) (P50750 whole entry, looked up): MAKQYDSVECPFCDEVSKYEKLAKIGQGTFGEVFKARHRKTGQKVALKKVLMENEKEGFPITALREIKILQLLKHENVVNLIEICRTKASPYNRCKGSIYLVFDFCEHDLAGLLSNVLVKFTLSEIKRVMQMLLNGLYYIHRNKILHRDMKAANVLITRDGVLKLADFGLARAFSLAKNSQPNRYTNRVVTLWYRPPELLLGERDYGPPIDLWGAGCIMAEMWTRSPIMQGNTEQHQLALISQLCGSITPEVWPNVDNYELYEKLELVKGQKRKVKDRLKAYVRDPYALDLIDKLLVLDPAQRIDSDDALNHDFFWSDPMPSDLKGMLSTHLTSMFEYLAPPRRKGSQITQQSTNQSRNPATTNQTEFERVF
Chain of Protein cereblon/Cyclin-dependent kinase 9 (Homo sapiens) (Q96SW2 whole entry, looked up): as the sequence (Q96SW2 whole entry, looked up) above
Chain of Protein cereblon/Retinoblastoma-associated protein (Homo sapiens) (P06400 whole entry, looked up): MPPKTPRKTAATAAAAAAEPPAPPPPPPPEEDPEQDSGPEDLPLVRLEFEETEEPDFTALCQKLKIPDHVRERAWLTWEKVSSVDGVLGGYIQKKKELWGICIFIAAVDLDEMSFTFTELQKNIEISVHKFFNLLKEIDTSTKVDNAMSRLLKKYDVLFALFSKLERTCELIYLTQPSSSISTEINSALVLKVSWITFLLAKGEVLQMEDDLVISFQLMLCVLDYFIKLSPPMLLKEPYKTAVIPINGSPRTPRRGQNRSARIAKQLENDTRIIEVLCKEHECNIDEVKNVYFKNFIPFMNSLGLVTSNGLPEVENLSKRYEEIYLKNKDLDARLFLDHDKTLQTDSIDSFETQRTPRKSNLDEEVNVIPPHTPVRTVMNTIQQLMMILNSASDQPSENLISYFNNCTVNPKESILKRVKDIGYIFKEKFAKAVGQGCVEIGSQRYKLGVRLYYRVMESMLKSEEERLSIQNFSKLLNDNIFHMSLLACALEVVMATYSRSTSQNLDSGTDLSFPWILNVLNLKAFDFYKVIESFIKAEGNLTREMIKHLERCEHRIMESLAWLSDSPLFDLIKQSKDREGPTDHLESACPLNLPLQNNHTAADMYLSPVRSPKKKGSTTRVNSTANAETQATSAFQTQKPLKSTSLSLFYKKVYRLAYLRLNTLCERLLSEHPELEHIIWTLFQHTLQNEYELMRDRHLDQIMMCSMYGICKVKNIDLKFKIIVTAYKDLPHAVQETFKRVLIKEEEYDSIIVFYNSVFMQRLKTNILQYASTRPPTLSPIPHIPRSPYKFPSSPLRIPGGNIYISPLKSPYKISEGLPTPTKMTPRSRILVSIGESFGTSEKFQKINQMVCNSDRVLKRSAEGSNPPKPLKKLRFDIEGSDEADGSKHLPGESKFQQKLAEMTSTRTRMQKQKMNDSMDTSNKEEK
Chain of Protein cereblon/Retinoblastoma-associated protein (Homo sapiens) (Q96SW2 whole entry, looked up): as the sequence (Q96SW2 whole entry, looked up) above

With `CC(=O)c1c(C)c2cnc(Nc3ccc(N4CCN(CCCCCC(=O)Nc5cccc6c5C(=O)N(C5CCC(=O)NC5=O)C6=O)CC4)cn3)nc2n(C2CCCC2)c1=O` (stereo not drawn), the result in [1] and in assay [2] was Active.
As to `CC(=O)c1c(C)c2cnc(Nc3ccc(N4CCN(CC(=O)NCCCCNc5cccc6c5C(=O)N(C5CCC(=O)NC5=O)C6=O)CC4)cn3)nc2n(C2CCCC2)c1=O` (stereo not drawn), the result in assay [1] and in assay [2] was Active.
With `CC(=O)c1c(C)c2cnc(Nc3ccc(N4CCN(CC(=O)NCCCOCCOCCOCCCNc5cccc6c5C(=O)N(C5CCC(=O)NC5=O)C6=O)CC4)cn3)nc2n(C2CCCC2)c1=O` (stereo not drawn), the outcome in assay [3], in assay [4], in assay [1], in [16], in assay [19] and in [21] was Active. Also, the result in [23], in assay [24] and in assay [25] was Active. Further, the outcome in assay [5], in assay [6], in [8], in [9], in [10] and in [11] was inactive. In addition, the outcome in [12], in assay [14], in assay [17], in [18], in assay [2] and in assay [22] was inactive. In addition, the result in assay [26] was inactive. Besides, the Activity was less than 1.5 nM in [7], 6.61 nM in assay [13], “Tde” in [15] and “Tde” in assay [20].
With `CC(=O)c1c(C)c2cnc(Nc3ccc(N4CCN(CC(=O)NCCCCCCCCNc5cccc6c5C(=O)N(C5CCC(=O)NC5=O)C6=O)CC4)cn3)nc2n(C2CCCC2)c1=O` (stereo not drawn), the result in assay [1] was Active.
Take `CC(=O)c1c(C)c2cnc(Nc3ccc(N4CCN(CCOCCOCCOc5cccc6c5C(=O)N(C5CCC(=O)NC5=O)C6=O)CC4)cn3)nc2n(C2CCCC2)c1=O` (stereo not drawn): the result in assay [1] and in assay [2] was Active.
